These results are taken from ChEMBL document CHEMBL1124451, “[(1H-imidazol-1-yl)methyl]- and [(3-pyridinyl)methyl]pyrroles as thromboxane synthetase inhibitors” (J Med Chem, 1989).

Molecules are shown by their SMILES.

The term inhibition in vivo denotes the drop in the measured response relative to a control, in per cent. In general, IC50 refers to the midpoint of a concentration-inhibition curve.

Assay [1] concerns Mus musculus. As to the kind of experiment: Activity at 10 mg/kg given perorally against mortality in a pulmonary thromboembolism model in mice (10 animals) at -1h following oral administration. It is filed as functional. Summed up: (§1)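 Male Swiss-Webster mice (22-26 g), 10 per group (one group of 9); test material given po in 0.2 mL CMC at -1, -3, -5 or -18 h before challenge. At hour 0, collagen extract plus epinephrine hydrochloride given iv via tail vein in 0.9% saline. The collagen amount was titrated per lot to 90-100% mortality in vehicle controls. Readout: % surviving at 24 h.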

The subject of assay [2] is Mus musculus. Nature of the assay: Effect of TXA2 Synthetase inhibition (topically) upon inflammation in arachidonic acid induced ear edema in mice. It is filed as functional. In outline:
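Arachidonic acid-induced ear edema in mice; test material applied topically at 2 mg/mouse.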

Assay [3] deals with Rattus norvegicus. As to the kind of experiment: Percent inhibition of thromboxane from control in urine of rats with 5/6 nephrectomy at 68 mg/kg per day. It counts as functional. In outline: (§2)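 Male Munich Wistar rats, 200-270 g, 5/6 renal ablation (right nephrectomy plus ligation of arterial branches to two-thirds of left kidney) under 50 mg/kg brevital ip. Drug given in drinking water from 1 week post-surgery: 500 mg/L (68 mg/kg/day), 1500 mg/L (205 mg/kg/day), or 3000 mg/L (410 mg/kg/day) after 9 weeks. TXB2 measured by radioimmunoassay in urine (8-11 weeks) and serum (10-13 weeks); controls received water.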

In assay [4] the test system is Rattus norvegicus. As to the kind of experiment: Concentration of thromboxane in urine of rats with 5/6 nephrectomy; when treated with compound at 410 mg/kg per day (n=4). It is filed as functional, organism-based. In outline: as §2
Assay [5] concerns Rattus norvegicus. As to the kind of experiment: Effect of TXA2 Synthetase inhibition (perorally) upon inflammation in carrageenan induced rat paw edema in rats.
For assay [6], the system named is Mus musculus. Nature of the assay: Activity at 12.5 mg/kg given intravenously against mortality in a pulmonary thromboembolism model in mice (10 animals) at 3 hr. The following applies: route intravenous. It is filed as functional. Summed up:
(§3)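 Male Swiss-Webster mice (22-26 g); test material given iv in 0.2 mL CMC before challenge (mostly at -3 h, one group at -1 h). At hour 0, collagen extract plus epinephrine hydrochloride given iv in 0.2 mL 0.9% saline via tail vein. The collagen amount was set per lot as the minimum giving 90-100% mortality in CMC-vehicle controls. Readout: % surviving at 24 h.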

The subject of assay [7] is Mus musculus. As to the kind of experiment: Activity at 10 mg/kg given perorally against mortality in a pulmonary thromboembolism model in mice (10 animals) at -3h following oral administration. It is filed as functional. In outline: as §1
In assay [8] the test system is Mus musculus. Nature of the assay: Activity at 6.25 mg/kg given intravenously against mortality in a pulmonary thromboembolism model in mice (10 animals) at 3 hr. It is filed as functional. Particulars: route intravenous. Summed up:
as §3

Assay [9] concerns Rattus norvegicus. As to the kind of experiment: Percent inhibition of thromboxane from control in urine of rats with 5/6 nephrectomy at 410 mg/kg per day. It counts as functional. Summed up:
as §2

The test system of assay [10] is Mus musculus. Nature of the assay: Activity at 25 mg/kg given intravenously against mortality in a pulmonary thromboembolism model in mice (10 animals) at 3 hr. It counts as functional. The following applies: route intravenous. Summed up:
as §3

The species named for assay [11] is Mus musculus. Nature of the assay: Effect of TXA2 Synthetase inhibition (perorally) upon inflammation in phenoylquinone-induced writhing in mice. It counts as functional.
Assay [12] concerns Rattus norvegicus. Nature of the assay: Total glomeruli with lesions was determined […], in kidneys of rats after dosing with compound at 205 mg/kg per day. It counts as functional, Kidney. In outline:
(§4)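 5/6 renal ablated male Munich Wistar rats received drug in drinking water: 205 mg/kg/day, or 68 mg/kg/day for 9 weeks then 410 mg/kg/day for 4 weeks; controls received water. Kidneys perfused with fixative at end of week 10 (205 group) or week 13. Glomeruli with lesions counted (mesangial proliferation, tubular hyaline casts, cortical interstitial inflammation, hydronephrosis); mean ± SEM.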

Assay [13] has as its system Rattus norvegicus. As to the kind of experiment: Concentration of thromboxane in urine of rats with 5/6 nephrectomy; when treated with compound at 68 mg/kg per day (n=4). It counts as functional, organism-based. In outline:
as §2

In assay [14] the test system is Rattus norvegicus. As to the kind of experiment: Total glomeruli with lesions was determined […], in kidneys of rats after dosing at 68 mg/kg per day for 9 weeks following by dosing with 410 mg/kg/day for 4 weeks. It is filed as functional, Kidney. Summed up:
as §4

In assay [15] the test system is Mus musculus. Nature of the assay: Effect of TXA2 Synthetase inhibition (topically) upon inflammation in 12-O-tetradecanoylphorbol acetate induced ear edema in mice. It is filed as functional.
Assay [16] deals with Rattus norvegicus. Nature of the assay: Percent inhibition of thromboxane from control in urine of rats with 5/6 nephrectomy at 205 mg/kg per day. It is filed as functional. In outline: as §2
Assay [17] deals with T1, Thromboxane-A synthase (Homo sapiens) (UniProt P24557).
T1 sequence (whole entry): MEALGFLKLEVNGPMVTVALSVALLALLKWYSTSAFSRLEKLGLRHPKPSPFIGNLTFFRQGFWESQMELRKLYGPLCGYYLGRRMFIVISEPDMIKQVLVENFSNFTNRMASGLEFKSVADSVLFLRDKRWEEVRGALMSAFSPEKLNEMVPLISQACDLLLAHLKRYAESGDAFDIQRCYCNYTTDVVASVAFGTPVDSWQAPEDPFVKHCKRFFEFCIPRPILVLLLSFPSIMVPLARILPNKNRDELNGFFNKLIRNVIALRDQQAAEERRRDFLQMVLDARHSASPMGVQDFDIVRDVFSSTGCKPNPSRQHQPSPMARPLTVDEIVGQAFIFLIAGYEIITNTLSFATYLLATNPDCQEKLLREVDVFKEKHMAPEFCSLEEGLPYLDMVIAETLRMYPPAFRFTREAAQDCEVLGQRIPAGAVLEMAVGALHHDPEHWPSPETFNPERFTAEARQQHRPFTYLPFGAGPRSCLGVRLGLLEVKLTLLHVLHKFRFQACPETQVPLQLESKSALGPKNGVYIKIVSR
As to the kind of experiment: Relative potency of thromboxane A2 synthetase as reduced ADP-induced aggregation of human platelet rich plasma compared to dazoxiben. It is filed as functional, cell-free.

The subject of assay [18] is Rattus norvegicus. As to the kind of experiment: Concentration of thromboxane in serum of rats with 5/6 nephrectomy; when treated with compound at 205 mg/kg per day (n=4). It is filed as functional, organism-based. Summed up:
as §2

The species named for assay [19] is Rattus norvegicus. As to the kind of experiment: Effect of TXA2 Synthetase inhibition (perorally) upon inflammation in rat adjuvant-induced arthritis model. It is filed as functional.
Assay [20] concerns Mus musculus. As to the kind of experiment: Activity at 10 mg/kg given perorally against mortality in a pulmonary thromboembolism model in mice (10 animals) at 1 hr. It is filed as functional. Particulars: route oral. Summed up:
as §1

In assay [21] the test system is Rattus norvegicus. As to the kind of experiment: Concentration of thromboxane in urine of rats with 5/6 nephrectomy; when treated with compound at 205 mg/kg per day (n=5). It counts as functional, organism-based. Summed up: as §2
Assay [22] has as its system Mus musculus. Nature of the assay: Effect of TXA2 Synthetase inhibition (perorally) upon inflammation in oxazolone induced delayed hypersensitivity ear edema in mice. It counts as functional. In outline:
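Oxazolone-induced delayed hypersensitivity ear edema in mice; test material dosed orally at 25 mg/kg.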

In assay [23] the test system is Mus musculus. Nature of the assay: Activity at 10 mg/kg given perorally against mortality in a pulmonary thromboembolism model in mice (10 animals) at -18h following oral administration. It is filed as functional. Summed up: as §1
Assay [24] deals with Rattus norvegicus. Nature of the assay: Concentration of thromboxane in serum of rats with 5/6 nephrectomy; when treated with compound at 410 mg/kg per day (n=4). It counts as functional, organism-based. In outline: as §2
Assay [25] has as its system Mus musculus. Nature of the assay: Activity at 10 mg/kg given perorally against mortality in a pulmonary thromboembolism model in mice (10 animals) at -5h following oral administration. It counts as functional. Summed up: as §1
Assay [26] has as its system Rattus norvegicus. As to the kind of experiment: Percent inhibition of thromboxane from control in serum of rats with 5/6 nephrectomy at 205 mg/kg per day. It counts as functional. Summed up:
as §2

Assay [27] deals with Rattus norvegicus. As to the kind of experiment: Percent inhibition of thromboxane from control in serum of rats with 5/6 nephrectomy at 410 mg/kg per day. It is filed as functional. In outline:
as §2

A further assay is filed under the species Homo sapiens. As to the kind of experiment: In vitro inhibition of ADP-induced aggregation of human platelet rich plasma in the presence of pig aortal microsomes. It is filed as functional. Particulars: Aorta. In outline:
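Human citrated blood (0.38% citrate final), PRP by centrifugation at 200g, room temperature. Drug added to 1.0 mL PRP, 2 min at 37 °C with stirring (500 rpm), then pig aortal microsomes 3 min; microsome amount set by the dazoxiben standard. Aggregation induced by 5 μM ADP (final), read turbidimetrically.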

Assay [28] relates to Mus musculus. Nature of the assay: Activity at 10 mg/kg […] against mortality in a pulmonary thromboembolism model in mice (10 animals) at -3h following oral administration. It is filed as functional. Summed up:
as §1

Assay [29] concerns Mus musculus. Nature of the assay: Activity at 10 mg/kg given intravenously against mortality in a pulmonary thromboembolism model in mice (10 animals) at -1h. It counts as functional. The following applies: route intravenous. Summed up: as §3
For assay [30], the system named is Mus musculus. As to the kind of experiment: Activity at 10 mg/kg […] against mortality in a pulmonary thromboembolism model in mice (10 animals) at -1h following oral administration. It counts as functional. Summed up: as §1
Assay [31] has as its system Mus musculus. Nature of the assay: Activity at 10 mg/kg […] against mortality in a pulmonary thromboembolism model in mice (10 animals) at -18h following oral administration. It counts as functional. In outline: as §1
The subject of assay [32] is Mus musculus. As to the kind of experiment: Activity at 10 mg/kg […] against mortality in a pulmonary thromboembolism model in mice (10 animals) at -5h following oral administration. It is filed as functional. In outline:
as §1

For assay [33], the system named is Mus musculus. As to the kind of experiment: Activity at 25 mg/kg given intravenously against mortality in a pulmonary thromboembolism model in mice (9 animals) at -3h. It counts as functional. The following applies: route intravenous. Summed up: as §3
For assay [34], the system named is Mus musculus. Nature of the assay: Activity at 10 mg/kg […] against mortality in a pulmonary thromboembolism model in mice (10 animals) at -7h following oral administration. It counts as functional.

Take `C/C(=C/c1ccc(Cn2ccnc2)n1C)C(=O)O`: the survival at 10 mg/kg is 40% with Mus musculus [1]; 40% in the assay on Mus musculus [7]; 50% in the assay on Mus musculus [20]; 10% in the assay with Mus musculus [23]; 30% in the assay with Mus musculus [25]. Further, the Dose with Mus musculus [2] is 2 mg mouse-1; in the assay on Rattus norvegicus [5], 10 mg rat-1; in the assay filed under Mus musculus [11], 3 mg mouse-1; with Mus musculus [15], 0.5 mg mouse-1; in the assay filed under Rattus norvegicus [19], 4.25 mg rat-1; in the assay on Mus musculus [22], 25 mg/kg. For the same molecule, the inhibition in vivo at 68 mg/kg/day in the assay with Rattus norvegicus [3] amounted to 78.9%. Moreover, the Concentration was found to be 59 ng/day in the assay with Rattus norvegicus [4]; 42 ng/day in the assay with Rattus norvegicus [13]; 10 ng/day with Rattus norvegicus [18]; 45 ng/day with Rattus norvegicus [21]; 36 ng/day in the assay with Rattus norvegicus [24]. The survival at 12.5 mg/kg with Mus musculus [6] worked out at 70%. Moreover, in the assay with Mus musculus [8], the survival at 6.25 mg/kg was found to be 70%. Moreover, the inhibition in vivo at 410 mg/kg/day with Rattus norvegicus [9] is 70.4%; with Rattus norvegicus [27], 92.8%. Further, the survival at 25 mg/kg in the assay with Mus musculus [10] worked out at 90%. Further, the Total glomeruli with Rattus norvegicus [12] is on record as 13; in the assay with Rattus norvegicus [14], 8. For the same molecule, the inhibition in vivo at 205 mg/kg/day in the assay on Rattus norvegicus [16] came to 77.4%; in the assay on Rattus norvegicus [26], 98%. The molecule also returned a Relative potency in assay [17] of 2.2.

As to `O=C(O)c1ccc(OCCn2ccnc2)cc1` [DAZOXIBEN], the IC50 in the assay listed under Homo sapiens worked out at 2280 nM. The survival at 10 mg/kg with Mus musculus [28] is 40%; in the assay on Mus musculus [29], 30%; with Mus musculus [30] it was 50%; in the assay with Mus musculus [31], 10%; in the assay on Mus musculus [32] it was 20%; in the assay with Mus musculus [34] it was 20%. Moreover, in the assay on Mus musculus [33], the survival at 25 mg/kg amounted to 67%.
